Bioassay records deposited in PubChem BioAssay by several laboratories.
Compounds with a hit are over-represented: about 2.8% of the library has one in this group of screens.
PP1 counter = PP1-alpha (human) inhibition in PP5 counter-screen. P62136. purified PP1alpha, OMFP fluorescence. inhibition, % at 6.7 µM. 320,000 tested, 0.9% active;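 active = inhibition above the mean inhibition of all tested compounds plus 3 SD, computed separately for each screening campaign, cut at about 15% in these data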
Target sequence (P62136 whole entry, looked up): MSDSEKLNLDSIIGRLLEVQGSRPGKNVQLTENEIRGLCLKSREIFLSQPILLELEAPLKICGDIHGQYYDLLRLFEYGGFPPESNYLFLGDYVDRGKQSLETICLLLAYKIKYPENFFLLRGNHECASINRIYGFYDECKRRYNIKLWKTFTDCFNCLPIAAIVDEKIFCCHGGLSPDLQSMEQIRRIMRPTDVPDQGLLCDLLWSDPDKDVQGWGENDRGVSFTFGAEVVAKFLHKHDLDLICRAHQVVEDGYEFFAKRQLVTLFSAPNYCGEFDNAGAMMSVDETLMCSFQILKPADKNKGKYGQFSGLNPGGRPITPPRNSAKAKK
AI-2 QS modul = modulators of Vibrio harveyi AI-2 quorum sensing system; Vibrio harveyi JMH597 AI-2 luminescence/OD600 ratio, 9 h; active compounds read low; strain lacks LuxN and CqsS sensors; 0 = neutral-control median; activity change, % at 7.5 µM; 300,000 tested, 0.4% active; AID 2094; in the data active = activity change below about -75%, passing the limit was not always enough; inconclusive = no clear call, values can overlap the other calls;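 also: luminescence divided by OD600 gain over 9 h not by final OD600 alone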
UBC13 polyUb = blocks human UBC13 polyubiquitin chain formation; P61088; 330,000 tested, 0.47% active; TR-FRET; inhibition, % at 20 µM; in the data active = inhibition above about 45%, passing the limit was not always enough; inconclusive = no clear call, values can overlap the other calls
Target sequence (P61088 whole entry, looked up): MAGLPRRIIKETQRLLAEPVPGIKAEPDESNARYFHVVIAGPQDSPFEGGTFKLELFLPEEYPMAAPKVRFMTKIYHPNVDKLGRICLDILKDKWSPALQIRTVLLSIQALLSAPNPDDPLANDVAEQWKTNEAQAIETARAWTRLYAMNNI
T cruzi inh = blocks replication of Trypanosoma cruzi; T. cruzi beta-gal in NIH3T3, luminescence, 90 h; 300,000 tested, 1.4% active; inhibition, % (test concentration not listed); AID 1885;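 active = mean inhibition across valid replicates above about 55%, limit read from the data; inconclusive = mean below that limit but half or more replicates reach it; inactive = mean below it, under half of replicates reach it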;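 also: signal also drops with host cell toxicity which is not excluded here; 0% = plate median of DMSO wells and 100% = zero luminescence signal; higher percent means less beta-gal luminescence so fewer parasites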
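compound dosing = single 50 nL compound addition per well in DMSO | material = NIH/3T3 host cells with β-galactosidase reporter T. cruzi | input = 5,000 host fibroblasts per well | timing = ≥90 h infection period, 3 h prior cell attachment | read-out basis = percent inhibition of parasite-derived β-gal signal | detection = GalScreen β-gal luminescence, detergent lysis, 60 min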
p-CIP stab down = compounds decreasing mouse p/CIP protein stability; Q05BA5; 290,000 tested, 0.01% active; F442A p/CIP-EGFP cells, EGFP fluorescence, 16 h; decrease of EGFP signal, % at 10 µM;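 active = EGFP signal decrease of at least 30% at 10 µM or well 3 SD below plate mean, unless failing retest; inactive = the rest, including hits failing retest or dose response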
The depositor's hits bear a star.

What do the screens show for `CCn1nc(C)cc1C(=O)NC1CC(C)(C)Cc2c1cnn2-c1cccc(F)c1` (stereo unspecified)?
PP1 counter: 2; AI-2 QS modul: -1; UBC13 polyUb: -6; T cruzi inh: -1; p-CIP stab down: -11

How did O=C(NCCCN1CCOCC1)c1ccc(/C=C2\Oc3ccccc3N(Cc3ccccc3F)C2=O)cc1 do in these assays?
PP1 counter: 2; AI-2 QS modul: 1; UBC13 polyUb: 41; T cruzi inh: 14; p-CIP stab down: -1

Results for CCCc1ccc(NC(=O)C2CCCN(c3cnccn3)C2)cc1 (stereo unspecified) ?
PP1 counter: -2; AI-2 QS modul: 3; UBC13 polyUb: -5; T cruzi inh: 38; p-CIP stab down: -2

How did O=[N+]([O-])c1ccc(S(=O)(=O)N2CCN(Cc3c[nH]c4ccccc34)CC2)cc1 do in these assays?
PP1 counter: 3; AI-2 QS modul: 32; UBC13 polyUb: 8; T cruzi inh: 74*; p-CIP stab down: 0

Results for O=C(CCN1CCN(S(=O)(=O)c2cccc([N+](=O)[O-])c2)CC1)Nc1ccccc1F ?
PP1 counter: -2; AI-2 QS modul: 13; UBC13 polyUb: 0; T cruzi inh: 17; p-CIP stab down: -1

How did O=C(NCc1cccnc1)C(=O)Nc1ccc2c(c1)OCO2 do in these assays?
PP1 counter: -3; AI-2 QS modul: 12; UBC13 polyUb: 5; T cruzi inh: -8; p-CIP stab down: -4

What do the screens show for `CCN(CC)C1=CC(=[N+]2CCCC2)CC(C)(C)C1`?
PP1 counter: 2; AI-2 QS modul: 3; UBC13 polyUb: -8; T cruzi inh: 64*; p-CIP stab down: -7

How did COc1ccc(CCN2C(=NC(=O)CC(C)C)SC3CS(=O)(=O)CC32)cc1OC (stereo unspecified) do in these assays?
PP1 counter: -7; AI-2 QS modul: 16; UBC13 polyUb: -6; T cruzi inh: 1; p-CIP stab down: 10

Results for O=C(CCCCn1c(=O)c2ccccc2n(CC(=O)NC2CCCC2)c1=O)NC1CCCC1 ?
PP1 counter: -1; AI-2 QS modul: 13; UBC13 polyUb: 8; T cruzi inh: -2; p-CIP stab down: -9

Results for N#Cc1c(N2CCOCC2)nc(N2CCCCC2)c2c1CCN(C1CCCCC1)C2 ?
PP1 counter: -1; AI-2 QS modul: 23; UBC13 polyUb: 6; T cruzi inh: 71*; p-CIP stab down: 7

What do the screens show for `N#CCN1CCC2(O)CCCCC2C1c1ccc2c(c1)OCO2` (stereo unspecified)?
PP1 counter: -2; AI-2 QS modul: 14; UBC13 polyUb: -3; T cruzi inh: 3; p-CIP stab down: -6

How did CCCCn1c(N)c(N(CCOC)C(=O)c2cc3c(s2)CCC3)c(=O)[nH]c1=O do in these assays?
PP1 counter: 15; AI-2 QS modul: 10; UBC13 polyUb: -5; T cruzi inh: -3

Results for c1ccc(CCc2nc(-c3cccnc3)no2)cc1 ?
PP1 counter: -1; AI-2 QS modul: -93*; UBC13 polyUb: 7; T cruzi inh: -15; p-CIP stab down: -8

Results for CC(C)c1ccc(CNc2ccc3c(c2)ncn3C)cc1 ?
PP1 counter: 2; AI-2 QS modul: -79*; UBC13 polyUb: 8; T cruzi inh: 16; p-CIP stab down: 3

Results for Cc1cccc(CCN2C(N(C)C)=NC[C@@H]2CC(C)C)c1 ?
PP1 counter: -1; UBC13 polyUb: 4

Results for C/C=C/c1ccc(OCC(O)CN(C)Cc2ccc(SC)cc2)c(OC)c1 (stereo unspecified) ?
PP1 counter: 7; AI-2 QS modul: 1; UBC13 polyUb: 22; T cruzi inh: 60*; p-CIP stab down: 2

Results for C/C(=N\NC(=O)c1cc2ccccc2cc1O)c1cccs1 ?
PP1 counter: 13; AI-2 QS modul: -2; UBC13 polyUb: 1; T cruzi inh: 55*; p-CIP stab down: -7

How did COc1ccc(-c2c[n+](CC(=O)c3ccccc3)c3n2CCCCC3)cc1 do in these assays?
PP1 counter: -2; AI-2 QS modul: 4; UBC13 polyUb: 10; T cruzi inh: 28; p-CIP stab down: -1

Results for CC12CC(NC(=O)N1c1cccc(C(=O)NCc3ccccn3)c1)c1ccccc1O2 (stereo unspecified) ?
PP1 counter: -1; AI-2 QS modul: 49; UBC13 polyUb: 8; T cruzi inh: -6; p-CIP stab down: -4

Results for COc1ccc(-n2c(O)c(/C=N/NS(=O)(=O)c3cccc([N+](=O)[O-])c3)c3ccccc3c2=O)cc1OC ?
PP1 counter: 1; AI-2 QS modul: 4; UBC13 polyUb: 0; T cruzi inh: 62*; p-CIP stab down: -7

What do the screens show for `CCOc1ccccc1NC(=O)COC(=O)Cc1ccsc1`?
PP1 counter: 3; UBC13 polyUb: 8

Results for COc1cc(-c2cc(C(=O)Nc3ccc(S(=O)(=O)NCc4ccco4)cc3)c3ccccc3n2)cc(OC)c1OC ?
PP1 counter: 5; AI-2 QS modul: -9; UBC13 polyUb: 37; T cruzi inh: 56*; p-CIP stab down: -11

How did COc1ccc(-c2cc(C3CCN(Cc4ccc([N+](=O)[O-])cc4)CC3)[nH]n2)cc1 do in these assays?
PP1 counter: 0; AI-2 QS modul: 12; UBC13 polyUb: 11; T cruzi inh: 85*; p-CIP stab down: 12

Results for Cc1ccc(CNC(=O)COC(=O)Cc2ccc(-c3ccccc3)cc2)cc1 ?
PP1 counter: 16*; AI-2 QS modul: 6; UBC13 polyUb: -5; T cruzi inh: -11; p-CIP stab down: 9

What do the screens show for `CCn1c2ccccc2c2cc(NC(=O)CNCC3CCCO3)ccc21` (stereo unspecified)?
PP1 counter: 2; AI-2 QS modul: 30; UBC13 polyUb: 14; T cruzi inh: 69*; p-CIP stab down: 5

Results for Cc1ccc(C(=O)NC(C)c2ccccc2)cc1S(=O)(=O)N1CCOCC1 (stereo unspecified) ?
PP1 counter: -1; AI-2 QS modul: 12; UBC13 polyUb: -2; T cruzi inh: -2; p-CIP stab down: -9

What do the screens show for `COc1ccc(C2/C=C\CN(Cc3ccncc3)CC(=O)N2Cc2ccc(F)cc2)cc1` (stereo unspecified)?
PP1 counter: 1; AI-2 QS modul: 20; UBC13 polyUb: 4; T cruzi inh: -4; p-CIP stab down: -6

How did COc1ccc(-c2nc(NC(=O)c3cc(C(C)(C)C)nn3C)sc2C)cc1 do in these assays?
PP1 counter: 0; AI-2 QS modul: 11; UBC13 polyUb: 17; T cruzi inh: 57*; p-CIP stab down: -10

Results for COc1ccc(-c2csc(NC(=O)C3CCN(c4ncnc5sc(C)c(C)c45)CC3)n2)cc1OC ?
PP1 counter: -1; AI-2 QS modul: 14; UBC13 polyUb: 2; T cruzi inh: 57*

Results for Cc1ccc(C)c(N2CN(Cc3cccnc3)CNC2=S)c1 ?
PP1 counter: -4; AI-2 QS modul: 19; UBC13 polyUb: -2; T cruzi inh: 61*; p-CIP stab down: 10

How did CCCCC1=CC2=C(c3ccco3)C(=O)C(C)(OC(=O)c3ccc(OC)cc3)C(=O)C2=CN1Cc1ccccc1 (stereo unspecified) do in these assays?
PP1 counter: 13; AI-2 QS modul: 9; UBC13 polyUb: 38; T cruzi inh: 20; p-CIP stab down: -16
